These results are taken from ChEMBL document CHEMBL3745673, “Synthesis, antimycobacterial screening and ligand-based molecular docking studies on novel pyrrole derivatives bearing pyrazoline, isoxazole and phenyl thiourea moieties” (Eur J Med Chem, 2016).

Values after ≈ are worked out from the molar mass of the structure shown.

For this assay, the system named is Mycobacterium tuberculosis. In words: Antitubercular activity against multi drug resistant Mycobacterium tuberculosis H37Rv after 5 days by microplate alamar blue assay. The class given is functional. To be noted: 120 h. A digest of the protocol: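 Middlebrook 7H9 broth with compounds serially diluted on the plate over ten concentrations from 0.2 to 100. Sealed plates incubated 5 days at 37°C, then a fresh 1:1 mix of Alamar Blue and 10% Tween 80 was added for a further 24 h. Blue wells were scored as no growth and pink wells as growth.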
(In general: The colour change of resazurin is a common sign of viable cells or microbes.)

The term MIC denotes the least concentration at which growth counts as inhibited. A higher MIC goes with a need for much substance. On to `CC(=O)Nc1ccc(O)c(C2CC(c3ccc(Cl)cc3)=NN2C(=O)c2ccncc2)c1` (centres undefined), for which the MIC came out at 3.12 µg/mL (≈ 7.17 µM).

In the case of `Clc1ccc(-c2cc(-c3ccc(-n4cccc4)cc3)on2)c(Cl)c1`, the lowest concentration to inhibit growth (MIC) was 50 µg/mL (≈ 141 µM).

Compound `O=C(/C=C/c1ccccc1)c1ccc(-n2cccc2)cc1` had an MIC of 50 µg/mL (≈ 183 µM).

In turn, `CC(=O)N1N=C(c2ccc(-n3cccc3)cc2)CC1c1ccccc1Br` (centres undefined) displayed an MIC of 100 µg/mL (≈ 245 µM).

Regarding `Cc1ccc(C)n1-c1ccccc1NC(=S)Nc1cccc(Br)c1`, the MIC came out at 50 µg/mL (≈ 125 µM).

With `COc1ccc(/C=C/C(=O)c2ccc(-n3cccc3)cc2)cc1`, the MIC is 12.5 µg/mL (≈ 41.2 µM).

For the compound `c1ccc(-c2cc(-c3ccc(-n4cccc4)cc3)on2)cc1`, the lowest concentration to inhibit growth (MIC) was 100 µg/mL (≈ 349 µM).

`NC(=S)N1N=C(C/N=N/NC(=O)c2cccnc2)CC1c1ccccc1` (centres undefined) returned an MIC of 1.25 µg/mL (≈ 3.4 µM).

Compound `Clc1cccc(Cl)c1-c1cc(-c2ccc(-n3cccc3)cc2)on1` returned an MIC of 100 µg/mL (≈ 282 µM).

`Cc1ccc(NC(=S)Nc2ccccc2-n2c(C)ccc2C)cc1` displayed an MIC of 50 µg/mL (≈ 149 µM).

Take `c1coc(-c2cc(-c3ccc(-n4cccc4)cc3)on2)c1`: it took 25 µg/mL (≈ 90.5 µM) to inhibit growth (MIC).

The compound `O=C(/C=C/c1cccc(Br)c1)c1ccc(-n2cccc2)cc1` came in with an MIC of 100 µg/mL (≈ 284 µM).

With `Clc1ccccc1-c1cc(-c2ccc(-n3cccc3)cc2)on1`, it took 25 µg/mL (≈ 77.9 µM) to inhibit growth (MIC).

Turning to `Cc1ccc(C)n1-c1ccccc1NC(=S)Nc1ccc([N+](=O)[O-])cc1`, the MIC amounted to 50 µg/mL (≈ 136 µM).

In the case of `Cc1ccc(C)n1-c1ccccc1NC(=S)Nc1ccccc1`, the MIC came out at 50 µg/mL (≈ 156 µM).

In turn, `Clc1cccc(-c2cc(-c3ccc(-n4cccc4)cc3)on2)c1Cl` gave an MIC of 25 µg/mL (≈ 70.4 µM).

In turn, `Cc1ccc(C)n1-c1ccccc1NC(=S)Nc1cccc(Cl)c1` yielded an MIC of 50 µg/mL (≈ 140 µM).

Take `CC(=O)N1N=C(c2ccc(-n3cccc3)cc2)CC1c1ccc(Cl)cc1` (centres undefined): 25 µg/mL (≈ 68.7 µM) was the least that counted as inhibitory (MIC).

For `CC(=O)N1N=C(c2ccc(-n3cccc3)cc2)CC1c1ccc(F)cc1` (centres undefined), the MIC was 12.5 µg/mL (≈ 36 µM).

For `COc1ccc(-c2cc(-c3ccc(-n4cccc4)cc3)on2)cc1OC`, the MIC amounted to 12.5 µg/mL (≈ 36.1 µM).

For the compound `COc1ccc(C2CC(c3ccc(-n4cccc4)cc3)=NN2C(C)=O)c(OC)c1` (centres undefined), the MIC turned out to be 6.25 µg/mL (≈ 16 µM).

`Clc1ccc(-c2cc(-c3ccc(-n4cccc4)cc3)on2)cc1`: the MIC turned out to be 50 µg/mL (≈ 156 µM).

`CC(=O)N1N=C(c2ccc(-n3cccc3)cc2)CC1c1ccc(C)cc1` (centres undefined): the MIC is 6.25 µg/mL (≈ 18.2 µM).

As to `Brc1cccc(-c2cc(-c3ccc(-n4cccc4)cc3)on2)c1`, the MIC was determined as 50 µg/mL (≈ 137 µM).

Compound `Cc1ccc(C)n1-c1ccccc1NC(=S)Nc1ccc(Cl)cc1` yielded an MIC of 50 µg/mL (≈ 140 µM).

`Cc1ccc(C)n1-c1ccccc1NC(=S)Nc1ccc(F)cc1` had an MIC of 1.6 µg/mL (≈ 4.71 µM).

In turn, `O=C(/C=C/c1cccc(Cl)c1Cl)c1ccc(-n2cccc2)cc1` returned an MIC of 25 µg/mL (≈ 73.1 µM).

Consider `O=C(/C=C/c1cccc(Oc2ccccc2)c1)c1ccc(-n2cccc2)cc1`, for which 25 µg/mL (≈ 68.4 µM) was the least that counted as inhibitory (MIC).

`O=C(/C=C/c1c(Cl)cccc1Cl)c1ccc(-n2cccc2)cc1` registered an MIC of 25 µg/mL (≈ 73.1 µM).

Take `CC(=O)N1N=C(c2ccc(-n3cccc3)cc2)CC1c1cccc(Br)c1` (centres undefined): the MIC turned out to be 50 µg/mL (≈ 122 µM).

Take `CC(C)c1ccc(/C=C/C(=O)c2ccc(-n3cccc3)cc2)cc1`: 12.5 µg/mL (≈ 39.6 µM) was the least that counted as inhibitory (MIC).

Consider `CC(=O)N1N=C(c2ccc(-n3cccc3)cc2)CC1c1c(Cl)cccc1Cl` (centres undefined), for which the MIC came to 25 µg/mL (≈ 62.8 µM).

`O=C(/C=C/c1ccc(Cl)cc1)c1ccc(-n2cccc2)cc1` displayed an MIC of 50 µg/mL (≈ 162 µM).

In turn, `COc1cccc(C2CC(c3ccc(-n4cccc4)cc3)=NN2C(C)=O)c1` (centres undefined) registered an MIC of 6.25 µg/mL (≈ 17.4 µM).

The compound `O=C(/C=C/c1ccco1)c1ccc(-n2cccc2)cc1` registered an MIC of 50 µg/mL (≈ 190 µM).

The compound `CC(=O)N1N=C(c2ccc(-n3cccc3)cc2)CC1c1cccc(Cl)c1Cl` (centres undefined) had an MIC of 25 µg/mL (≈ 62.8 µM).

`CC(=O)N1N=C(c2ccc(-n3cccc3)cc2)CC1c1ccccc1Cl` (centres undefined) gave an MIC of 25 µg/mL (≈ 68.7 µM).

`COc1ccccc1NC(=S)N1N=C(c2ccc(O)c(C)c2)CC1c1c(Cl)cccc1Cl` (centres undefined) registered an MIC of 1.66 µg/mL (≈ 3.41 µM).

`COc1ccc(/C=C/C(=O)c2ccc(-n3cccc3)cc2)cc1OC` gave an MIC of 25 µg/mL (≈ 75 µM).

`c1ccc(Oc2cccc(-c3cc(-c4ccc(-n5cccc5)cc4)on3)c2)cc1` registered an MIC of 12.5 µg/mL (≈ 33 µM).

Turning to `Fc1ccc(-c2cc(-c3ccc(-n4cccc4)cc3)on2)cc1`, inhibition of growth (MIC) required 12.5 µg/mL (≈ 41.1 µM).

In turn, `O=C(/C=C/c1ccc(Cl)cc1Cl)c1ccc(-n2cccc2)cc1` registered an MIC of 25 µg/mL (≈ 73.1 µM).

The compound `Brc1ccccc1-c1cc(-c2ccc(-n3cccc3)cc2)on1` displayed an MIC of 100 µg/mL (≈ 274 µM).

Turning to `CC(=O)N1N=C(c2ccc(-n3cccc3)cc2)CC1c1cccc(Oc2ccccc2)c1` (centres undefined), the MIC was found to be 12.5 µg/mL (≈ 29.7 µM).

With `Cc1ccc(C)n1-c1ccccc1NC(=S)Nc1ccccc1Br`, the MIC amounted to 50 µg/mL (≈ 125 µM).

`COc1cccc(/C=C/C(=O)c2ccc(-n3cccc3)cc2)c1`: the MIC was 25 µg/mL (≈ 82.4 µM).

With `CO[C@H]1/C=C/O[C@@]2(C)Oc3c(C)c(O)c4c(O)c(c(/C=N/N5CCN(C)CC5)c(O)c4c3C2=O)NC(=O)/C(C)=C\C=C\[C@H](C)[C@H](O)[C@@H](C)[C@@H](O)[C@@H](C)[C@H](OC(C)=O)[C@@H]1C` [RIFAMPIN], the MIC stood at 0.4 µg/mL (≈ 0.486 µM).

Consider `COc1cc(C2CC(c3cccc([N+](=O)[O-])c3)=NN2C(C)=O)cc(OC)c1OC` (centres undefined), for which the MIC came to 12.5 µg/mL (≈ 31.3 µM).

Compound `CC(=O)N1N=C(c2ccc(-n3cccc3)cc2)CC1c1ccco1` (centres undefined) showed an MIC of 25 µg/mL (≈ 78.3 µM).

`O=C(/C=C/c1ccccc1Br)c1ccc(-n2cccc2)cc1` displayed an MIC of 50 µg/mL (≈ 142 µM).

In the case of `CC(=O)N1N=C(c2ccc(-n3cccc3)cc2)CC1c1ccc(Cl)cc1Cl` (centres undefined), the MIC was found to be 25 µg/mL (≈ 62.8 µM).

On to `CC(=O)N1N=C(c2ccc(-n3cccc3)cc2)CC1c1ccccc1` (centres undefined), for which inhibition of growth (MIC) required 25 µg/mL (≈ 75.9 µM).

For `Cc1ccc(-c2cc(-c3ccc(-n4cccc4)cc3)on2)cc1`, the minimal inhibitory concentration (MIC) came to 12.5 µg/mL (≈ 41.6 µM).

On to `O=C(/C=C/c1ccccc1Cl)c1ccc(-n2cccc2)cc1`, for which 25 µg/mL (≈ 81.2 µM) was the least that counted as inhibitory (MIC).

For `O=C(/C=C/c1ccccc1O)c1ccc(-n2cccc2)cc1`, inhibition of growth (MIC) required 25 µg/mL (≈ 86.4 µM).

In turn, `Cc1ccc(C)n1-c1ccccc1NC(=S)Nc1ccc(Cl)c(Cl)c1` had an MIC of 6.25 µg/mL (≈ 16 µM).

`CC[C@@H](CO)NCCN[C@@H](CC)CO` [ETHAMBUTOL]: inhibition of growth (MIC) required 0.5 µg/mL (≈ 2.45 µM).

For the compound `O=C(/C=C/c1ccc(F)cc1)c1ccc(-n2cccc2)cc1`, inhibition of growth (MIC) required 12.5 µg/mL (≈ 42.9 µM).

Take `COc1ccc(C2CC(c3ccc(-n4cccc4)cc3)=NN2C(C)=O)cc1OC` (centres undefined): 12.5 µg/mL (≈ 32.1 µM) was the least that counted as inhibitory (MIC).
